First the molecules themselves.
B1: tRNA (parent)
chain: GUUCCGUUGGCGUAAUGGUAACGCGUCUCCCUCCUAAGGAGAAGACUGCGGGUUCGAGUCCCGUACGGAACG

Here are results for 167 variants from the RNAGym collection of RNA variant scans (doi:10.1126/science.aae0568).

This sample holds only a part of the variants without activity.

The variants in this series derive from B1. The series can be described thus: yeast fitness relative to wild type (ratio to wild type); higher = fitter; tRNA-Arg(CCU), competitive growth, 37 C, YPD. In outline: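 The tRNA-Arg(CCU) gene variants were made by chemical synthesis with a 3% per-site mutation rate at 69 sites and inserted at the native genomic locus of Saccharomyces cerevisiae. After pooling, the strains were competed in YPD at 37°C for 24 hours in six parallel replicates. Gene amplicons from the start population and each end population were read by 100-nucleotide paired-end sequencing, and Darwinian fitness relative to wild type was taken from genotype frequency changes. Genotypes needed ≥ 100 starting reads, and estimates < 0.5 were set to 0.5.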
As to A40C G56C C66G, the yeast fitness is not above 0.5. For G39C A43U, the yeast fitness is 0.934. Regarding G39C A43G, the yeast fitness is 0.684.

Turning to G39C G63A, the yeast fitness stood at 0.7. The figure for G39C A57C A70U is not above 0.5; for A40C G50A C62U it is 0.543; for A40C C46U it is 0.875. In the case of A40C C46A, the yeast fitness amounted to 0.994. G39A U47A C55U G67A A69G: the yeast fitness was not above 0.5. As to G39A G56C, the yeast fitness amounted to 0.603. Consider G39A G56A, for which the yeast fitness came out at 0.914.

For G39C A40C G41A A42G A65U, the yeast fitness is not above 0.5. As to G39C A43G G48C C49A G50A, the yeast fitness was not above 0.5.

For the variant G39C C62U G63C, the yeast fitness was not above 0.5. As for A40C C55U C60G C62A, the yeast fitness was determined as 0.546. The figure for A40C A69U is 0.843.

Turning to A40C A69C, the yeast fitness is 0.765. Take A40C G41C: the yeast fitness is 0.56. For A40C G41A, the yeast fitness is 0.978. As to A40C A42C U53A, the yeast fitness is not above 0.5. Take A40C G67C: the yeast fitness is 0.907. As to A40C G67U, the yeast fitness turned out to be 0.815. Consider G39A G51C, for which the yeast fitness came out at 0.562. In the case of G39C A69C, the yeast fitness was determined as 0.834.

G39C A69U: the yeast fitness turned out to be 0.826. For G39C C62G, the yeast fitness amounted to 0.607. Next, A40C A45C C62U: not above 0.5; G39C U54G A65G: not above 0.5. The figure for G39A G44C is 0.816; for G39C U53G it is 0.578. In the case of G39C G67C, the yeast fitness turned out to be 0.742. On to A40G A43G G44C C66U, for which the yeast fitness is not above 0.5. The figure for A40C C61A A65U is 0.625. On to G39C A42G G63A, for which the yeast fitness is not above 0.5. Turning to A40C A42U G56A C66G, the yeast fitness is not above 0.5.

As for G39C A42C A45C, the yeast fitness is 0.538.

Regarding A40C C62G G63A, the yeast fitness was not above 0.5. On to A40C C66G, for which the yeast fitness worked out at 0.669. As to A40C C66A, the yeast fitness was determined as 0.755. On to A40C A43U, for which the yeast fitness was 0.986. As for A40C A43G, the yeast fitness was determined as 0.741.

G39C G44C G56C: the yeast fitness was not above 0.5. The figure for G39C G50A U64A is not above 0.5; for A40C G41C G67C it is not above 0.5. A40C C55U: the yeast fitness is 0.929. Regarding A40C C55G, the yeast fitness stood at 0.527. The figure for G39C G44C is 0.749. For A40G A43G G44C, the yeast fitness was not above 0.5. On to G39C A65G A70U, for which the yeast fitness was not above 0.5. Take G39C C55G: the yeast fitness is not above 0.5.

Regarding A40C C46A C61G A69G, the yeast fitness is not above 0.5.

On to A40C A65U C66A, for which the yeast fitness was found to be 0.562.

Take A40C G67U G68C: the yeast fitness was determined as 0.585. With A40C A42G A43G C49A G52A, the yeast fitness was not above 0.5. For the variant A40G A43G C62G, the yeast fitness is not above 0.5. Next, G39A U53A: 0.596; G39A U53A G68C: not above 0.5; A40C U54C: 0.963. As to A40C G56A G58C, the yeast fitness amounted to 0.598. A40C G51A U54A: the yeast fitness was not above 0.5. Next, A40C A57U C61U: not above 0.5; G39A U47A A57G: not above 0.5; G39C U47C: 0.822. A40C C60G C62G: the yeast fitness is not above 0.5. Regarding A40C C49A G51C U59A, the yeast fitness was not above 0.5. For the variant G39C A42G A43U C62U A69U, the yeast fitness was not above 0.5. Consider G39C A43U G58C, for which the yeast fitness amounted to 0.57. Next, G39C C62A U64A: not above 0.5. Consider G39C C46U C62U C66G, for which the yeast fitness is not above 0.5.

For the variant A40C A42C A70U, the yeast fitness came to 0.549. For the variant G39C A43G U53A C62A G68C, the yeast fitness is not above 0.5.

With A40C G50C, the yeast fitness was determined as 0.644. With G39C C60G A70U, the yeast fitness was 0.524. As to A40C A65U, the yeast fitness was determined as 0.817.

Consider A40C A65C, for which the yeast fitness is 0.825. Regarding A40C A65G, the yeast fitness worked out at 0.924. In the case of G39A U54A, the yeast fitness came out at 0.61.

In the case of G39C G50A U59C, the yeast fitness was not above 0.5.

Regarding A40C G63A, the yeast fitness was 0.815. For G39C A65G, the yeast fitness stood at 0.754. Turning to A40C U53C, the yeast fitness was 0.828. Regarding A40C U53A, the yeast fitness is 0.599. For A40C A43U C61A, the yeast fitness was found to be 0.611. Next, G39C G48C G52C: not above 0.5; G39C U53A C62A G68C: not above 0.5; A40C C60U C61U: not above 0.5. With A40C C46G G51C A57C A65U A70C, the yeast fitness was 0.555. With A40C G52C, the yeast fitness was determined as 0.685.

A40C G44C C55G: the yeast fitness is not above 0.5. The figure for A40G A45C C49G G67C A69U is not above 0.5; for A40C A43U C60U it is 0.588; for A40C A42G G56C it is 0.588. As to A40G A42U, the yeast fitness came out at 0.71. Turning to A40G A42C, the yeast fitness amounted to 0.757. For the variant G39C C60U, the yeast fitness stood at 0.656. G39C C60A: the yeast fitness was 0.587. Next, G39C C60G: 0.619; G39C A40U U64G: not above 0.5. With G39C G44C G50A, the yeast fitness was 0.566. Next, A40C C46U G52C: not above 0.5. With A40C U47A, the yeast fitness is 0.636. As for A40C C61A C66A, the yeast fitness was not above 0.5. For G39C A42C A45C A70C, the yeast fitness is not above 0.5.

As for A40C A57U C60G C66G, the yeast fitness was not above 0.5.

On to A40C A57G A70C, for which the yeast fitness is 0.55.

G39A G52C C55G G63A: the yeast fitness is not above 0.5. As for G39A G68U, the yeast fitness stood at 0.824.

For the variant G39C C61U, the yeast fitness stood at 0.751.

For the variant A40C C49U, the yeast fitness was determined as 0.892. Next, G39C G51A: 0.739; G39C G50A: 0.752; G39C G50C: 0.575. Take G39C G44C A65C: the yeast fitness was not above 0.5. Next, A40C G51A G63A A69C: not above 0.5; G39C C46A A69C: 0.53. Regarding G39A G68C A70G, the yeast fitness was not above 0.5. Take G39C G41A C60G C61U C62G A65U: the yeast fitness turned out to be 0.547.

As to G39C G44C C46U A70U, the yeast fitness is not above 0.5.

With A40C A70G, the yeast fitness worked out at 0.979. Consider A40C A70C, for which the yeast fitness is 0.94. Regarding G39A G63C, the yeast fitness turned out to be 0.728. Regarding G39C A43U A70U, the yeast fitness amounted to 0.691. Next, A40C A42U C49G C66G: 0.612. Consider A40C G48A, for which the yeast fitness came to 1.02. With A40C G58C, the yeast fitness amounted to 0.922. Next, G39A G51C U59C: not above 0.5. With A40C A42G, the yeast fitness was determined as 0.886. Regarding G39C A43C A57C, the yeast fitness worked out at 0.628. Consider G39C G52C, for which the yeast fitness is 0.635. With A40C C62U U64C, the yeast fitness turned out to be 0.534. Take G39C A43G G44C A45U C49G: the yeast fitness is 0.563. As to G39U C49A G58C, the yeast fitness amounted to 0.646. Turning to A40G A43U C55G, the yeast fitness was 0.535. As for A40C A57G, the yeast fitness was found to be 0.813.

For G39C G67A A70G, the yeast fitness was 0.648. The figure for G39A U47A is 0.89; for G39C A42C it is 0.687; for G39C G44C G52C G56A it is not above 0.5.

As for G39C A57C, the yeast fitness is not above 0.5. A40C A45G: the yeast fitness worked out at 1.

Turning to A40C A45U, the yeast fitness was 0.98. For G39C C46G, the yeast fitness came out at 0.875. Next, G39U G52A: 0.779; A40C C62U: 0.863; G39C A43C G56A C60G: not above 0.5. For A40C A42C G56A G67A, the yeast fitness is not above 0.5. Take G39C G44C C46U: the yeast fitness was found to be 0.588. In the case of G39A U59C, the yeast fitness was 0.956. Take G39C G51C A65G: the yeast fitness is not above 0.5. A40C A42U C49U G50C C66U: the yeast fitness turned out to be 0.565. Take G39A G52C C55G: the yeast fitness came out at 0.541. The figure for G39C A57C C61A U64C is not above 0.5; for G39C U64C it is 0.959; for G39C U54G A70C it is 0.564.

As for G39C C46A C62G, the yeast fitness is not above 0.5. Consider A40G A42U C49A, for which the yeast fitness was not above 0.5.

On to A40C C49G C60G, for which the yeast fitness was determined as 0.532. Regarding G39C C49G, the yeast fitness is 0.59. G39C C49U: the yeast fitness amounted to 0.827. Next, G39C C60U A69C: 0.565; A40C A45C A70U: not above 0.5; G39C C46U C49U G56A G68C: 0.54.

Regarding G39U C66U, the yeast fitness amounted to 0.854. G39A G52C C55G C60A: the yeast fitness is not above 0.5. Next, A40C C60U G67A: not above 0.5; A40C A45G U59A: 0.573. Next, G39A G48C: 0.718.
